Measured values reported in ChEMBL document CHEMBL1143135, “A structure-activity relationship study and combinatorial synthetic approach of C-terminal modified bifunctional peptides that are delta/mu opioid receptor agonists and neurokinin 1 receptor antagonists” (J Med Chem, 2008).

How the values were obtained:
Substance-P receptor = Substance-P receptor (Homo sapiens, UniProt P25103); assay: Displacement of [3H]substance P from human NK1 receptor expressed in CHO cells; type: cell-based
[1] = biological target: Substance-P receptor (Rattus norvegicus) (UniProt P14600); assay: Displacement of [3H]substance P from rat NK1 receptor expressed in CHO cells at 1 uM; type: cell-based
Sequence of Substance-P receptor (Rattus norvegicus) (P14600 whole entry): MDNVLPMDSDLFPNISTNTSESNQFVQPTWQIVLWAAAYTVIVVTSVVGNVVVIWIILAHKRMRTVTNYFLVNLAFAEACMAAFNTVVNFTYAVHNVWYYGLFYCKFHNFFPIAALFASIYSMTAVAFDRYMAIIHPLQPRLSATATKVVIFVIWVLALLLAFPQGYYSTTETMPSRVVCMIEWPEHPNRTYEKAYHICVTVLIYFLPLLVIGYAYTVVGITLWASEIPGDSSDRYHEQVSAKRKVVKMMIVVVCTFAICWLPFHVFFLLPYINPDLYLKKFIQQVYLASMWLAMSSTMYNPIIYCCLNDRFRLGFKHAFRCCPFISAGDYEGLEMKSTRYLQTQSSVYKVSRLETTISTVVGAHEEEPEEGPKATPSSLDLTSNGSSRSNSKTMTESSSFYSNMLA

[2] = Lipophilicity, log D at pH 7.4; type: physicochemical; conditions: buffer
Summary of the method: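 2 mg peptide in 500 µL 0.05 M HEPES/0.1 M NaCl, pH 7.4, shaken with 500 µL 1-octanol for 12 h at rt. Phases separated by centrifugation and each phase analysed by HPLC at 230 nm.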

[3] = biological target: Substance-P receptor (Rattus norvegicus) (UniProt P14600); assay: Displacement of [3H]substance P from rat NK1 receptor expressed in CHO cells; type: cell-based
[4] = biological target: Substance-P receptor (Cavia porcellus) (UniProt P30547); assay: Antagonist activity at NK1 receptor in Hartley guinea pig isolated ileum assessed as inhibition of substance P-induced muscle contraction; type: functional, tissue-based
Sequence of Substance-P receptor (Cavia porcellus) (P30547 whole entry): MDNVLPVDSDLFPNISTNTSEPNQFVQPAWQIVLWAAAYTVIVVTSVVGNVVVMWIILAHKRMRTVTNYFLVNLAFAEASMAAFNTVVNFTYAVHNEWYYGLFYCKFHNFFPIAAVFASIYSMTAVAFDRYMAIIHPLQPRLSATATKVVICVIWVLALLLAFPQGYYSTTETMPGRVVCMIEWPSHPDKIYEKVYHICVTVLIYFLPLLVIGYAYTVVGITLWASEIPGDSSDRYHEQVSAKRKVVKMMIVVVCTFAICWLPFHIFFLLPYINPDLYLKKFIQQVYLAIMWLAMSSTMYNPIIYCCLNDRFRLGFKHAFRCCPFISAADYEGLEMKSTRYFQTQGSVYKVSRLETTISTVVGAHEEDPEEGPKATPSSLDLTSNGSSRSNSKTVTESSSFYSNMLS
Summary of the method: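 Guinea pig ileum LMMP preparation in 1 µM naloxone. Full substance P concentration–response curves run with and without test compound; maximal substance P peak taken as 100%. Ke is the antagonist concentration that halves substance P activity, from at least four tissues.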

Sequence of Substance-P receptor (P25103 whole entry): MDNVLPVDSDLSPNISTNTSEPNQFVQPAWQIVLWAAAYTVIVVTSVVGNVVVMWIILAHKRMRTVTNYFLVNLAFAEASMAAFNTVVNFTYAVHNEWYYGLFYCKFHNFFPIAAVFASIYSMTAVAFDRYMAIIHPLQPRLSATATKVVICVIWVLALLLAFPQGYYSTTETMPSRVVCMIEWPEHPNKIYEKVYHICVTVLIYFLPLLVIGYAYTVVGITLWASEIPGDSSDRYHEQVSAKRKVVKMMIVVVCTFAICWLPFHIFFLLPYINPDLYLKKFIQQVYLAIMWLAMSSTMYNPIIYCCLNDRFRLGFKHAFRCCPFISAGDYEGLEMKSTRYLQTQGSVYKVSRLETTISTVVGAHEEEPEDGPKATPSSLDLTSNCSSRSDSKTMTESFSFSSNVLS

SMILES	logIC50 (Substance-P receptor)	inhibition [1] [%]	logD [2]	logIC50 [3]	Ke [4] [nM]	Ki (Substance-P receptor) [nM]
CC(C)C[C@H](NC(=O)[C@@H]1CCCN1C(=O)[C@H](Cc1ccccc1)NC(=O)CNC(=O)[C@@H](C)NC(=O)[C@@H](N)Cc1ccc(O)cc1)C(=O)N[C@@H](Cc1c[nH]c2ccccc12)C(=O)N(C)Cc1ccccc1	-8.5	33	3.5			
CC(C)C[C@H](NC(=O)[C@@H]1CCCN1C(=O)[C@H](Cc1ccccc1)NC(=O)CNC(=O)[C@@H](C)NC(=O)[C@@H](N)Cc1ccc(O)cc1)C(=O)N[C@@H](Cc1c[nH]c2ccccc12)C(=O)N(C)Cc1cc(C(F)(F)F)cc(C(F)(F)F)c1	-8.5			-7.7		
CC(C)C[C@H](NC(=O)[C@@H]1CCCN1C(=O)[C@H](Cc1ccccc1)NC(=O)CNC(=O)[C@@H](C)NC(=O)[C@@H](N)Cc1ccc(O)cc1)C(=O)N[C@@H](Cc1c[nH]c2ccccc12)C(=O)NCc1cc(C(F)(F)F)cc(C(F)(F)F)c1	-8.9			-7		
CC(C)C[C@H](NC(=O)[C@@H]1CCCN1C(=O)[C@H](Cc1ccccc1)NC(=O)CNC(=O)[C@@H](C)NC(=O)[C@@H](N)Cc1ccc(O)cc1)C(=O)N[C@@H](Cc1c[nH]c2ccccc12)C(=O)OCc1ccccc1	-6.7		3.8	-6.1		
CC(C)C[C@H](NC(=O)[C@@H]1CCCN1C(=O)[C@H](Cc1ccccc1)NC(=O)CNC(=O)[C@@H](C)NC(=O)[C@@H](N)Cc1ccc(O)cc1)C(=O)N[C@@H](Cc1c[nH]c2ccccc12)C(=O)NCc1ccccc1	-7.5	30	3.3		26	
CC(C)C[C@H](NC(=O)[C@@H]1CCCN1C(=O)[C@H](Cc1ccccc1)NC(=O)CNC(=O)[C@@H](C)NC(=O)[C@@H](N)Cc1ccc(O)cc1)C(=O)N[C@@H](Cc1c[nH]c2ccccc12)C(=O)OCc1cc(C(F)(F)F)cc(C(F)(F)F)c1	-10			-8.3	3.6	0.046
